What was measured:
[1] = Cytotoxicity against human MT4 cells; type: cell-based
Procedure, shortened: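 Cytotoxicity measured in MT-4 cells in parallel with the 7-day multi-cycle antiviral assay. CC50 is the mean of at least three experiments.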

[2] = tested on: Human immunodeficiency virus 1; assay: Antiviral activity against luciferase-bearing envelope-defective HIV-1 NL4-3 pseudotype virus infected in human MT4 cells co-infected with HIV1 HXBc2 envelope by single cycle infection assay; type: functional, organism-based; conditions: Human immunodeficiency virus 1, NL4-3, MT4
Procedure, shortened: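 Single-cycle infection of MT-4 cells with a luciferase-bearing env-defective NL-4.3 virus pseudotyped with HIV-1 env (HXBc2), read by luciferase. EC50 is the mean of at least three experiments.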

[3] = Inhibition of HIV integrase strand transfer activity; parameters: species or system Human immunodeficiency virus
Procedure, shortened: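 Strand-transfer assay on purified integrase using 3'-processed oligonucleotides. % inhibition = [1 − (sample counts/mean positive control)] × 100, plotted against log molar concentration. IC50 is taken from a sigmoidal dose-response fit with variable slope and is the mean of at least three experiments.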

[4] = Plasma concentration in rat at 50 mg/kg after 18 hrs; type: ADME, organism-based
Procedure, shortened: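 Female Sprague-Dawley rats (8) given 50 mg/kg orally, with blood collected at 7 time points after dosing.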

[5] = target: Human immunodeficiency virus type 1 integrase (Human immunodeficiency virus 1, UniProt Q7ZJM1, N155H); assay: Inhibition of HIV integrase N155H mutant
Human immunodeficiency virus type 1 integrase, sequence (Q7ZJM1 entry or part of it N155H): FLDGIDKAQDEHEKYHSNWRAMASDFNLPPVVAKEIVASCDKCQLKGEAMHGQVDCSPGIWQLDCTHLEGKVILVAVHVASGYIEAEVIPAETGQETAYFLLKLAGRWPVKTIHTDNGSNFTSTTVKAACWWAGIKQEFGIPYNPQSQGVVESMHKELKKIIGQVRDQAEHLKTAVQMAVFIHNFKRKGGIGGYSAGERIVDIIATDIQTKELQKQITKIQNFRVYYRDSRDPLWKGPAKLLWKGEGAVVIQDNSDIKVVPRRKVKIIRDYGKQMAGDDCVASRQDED

[6] = tested on: Human immunodeficiency virus; assay: Ratio of EC90 for HIV integrase assessed as accumulation of 2-LTR to IC50 for HIV integrase strand transfer activity
[7] = tested on: Salmonella typhimurium; assay: Mutagenicity in Salmonella typhimurium by Ames test; type: toxicity, organism-based; conditions: salmonella enterica subsp. enterica serovar typhimurium
[8] = tested on: Human immunodeficiency virus; assay: Ratio of EC50 for HIV integrase assessed as accumulation of 2-LTR to IC50 for HIV integrase strand transfer activity
[9] = Half life in Sprague-Dawley rat at 5 mg/kg, iv and 50 mg/kg, po by LC/MS/MS analysis; type: ADME, organism-based; conditions: in vivo
Procedure, shortened: (§1)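 Female Sprague-Dawley rats randomly assigned to two groups: 13 rats dosed 5 mg/kg intravenously, 8 rats dosed 50 mg/kg orally. Blood collected at 7 time points after dosing. Bioavailability taken over 24 h.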

[10] = Oral bioavailability in Sprague-Dawley rat at 50 mg/kg after 24 hrs by LC/MS/MS analysis; type: ADME, organism-based; conditions: in vivo; procedure, shortened: as §1
[11] = Lipophilicity Log P of the compound; type: physicochemical; conditions: octanol/water
[12] = Plasma protein binding in rat by Rapid Equilibrium Dialysis method; type: ADME, cell-free; conditions: read-out: PPB (converted)
Procedure, shortened: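 Protein binding measured by rapid equilibrium dialysis.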

[13] = Inhibition of […] reverse transcriptase
[14] = target: RNA-directed RNA polymerase (Hepacivirus hominis, UniProt O39930); assay: Inhibition of HCV RNA polymerase
RNA-directed RNA polymerase, sequence (O39930 whole entry): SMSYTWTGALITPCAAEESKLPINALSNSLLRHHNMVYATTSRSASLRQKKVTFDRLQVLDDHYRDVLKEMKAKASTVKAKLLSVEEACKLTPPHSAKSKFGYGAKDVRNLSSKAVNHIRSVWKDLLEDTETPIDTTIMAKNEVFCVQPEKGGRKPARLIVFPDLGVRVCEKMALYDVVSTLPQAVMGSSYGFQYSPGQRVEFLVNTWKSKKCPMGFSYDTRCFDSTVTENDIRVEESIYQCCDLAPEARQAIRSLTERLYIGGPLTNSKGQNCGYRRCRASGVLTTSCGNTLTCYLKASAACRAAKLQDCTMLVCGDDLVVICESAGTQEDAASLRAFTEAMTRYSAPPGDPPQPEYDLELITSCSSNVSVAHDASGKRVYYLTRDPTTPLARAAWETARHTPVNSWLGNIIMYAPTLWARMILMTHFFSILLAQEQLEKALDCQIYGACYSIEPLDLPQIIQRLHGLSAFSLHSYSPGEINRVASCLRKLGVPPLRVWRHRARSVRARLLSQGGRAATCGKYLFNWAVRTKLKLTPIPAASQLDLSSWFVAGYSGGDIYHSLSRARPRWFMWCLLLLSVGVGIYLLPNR

[15] = Therapeutic index, ratio of CC50 for human MT4 cells to EC50 for luciferase-bearing envelope-defective HIV-1 NL4-3 pseudotype virus infected in human MT4 cells co-infected with HIV1 HXBc2 envelope; type: cell-based; conditions: read-out: Ratio CC50/EC50
[16] = tested on: Human immunodeficiency virus 1; assay: Antiviral activity against luciferase-bearing envelope-defective HIV-1 NL4-3 pseudotype virus infected in human MT4 cells co-infected with HIV1 HXBc2 envelope after 7 days by multi-cycle assay; type: functional, organism-based; conditions: Human immunodeficiency virus 1, NL4-3, MT4, 168 h
Procedure, shortened: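 Multi-cycle antiviral assay run for 7 days in MT-4 cells, in parallel with the cytotoxicity assay. EC50 is the mean of at least three experiments.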

Row | Compound | CC50 [1] [nM] | EC50 [2] [nM] | IC50 [3] [nM] | also measured
1 | O=C(CC1CCCCC1)Nc1cnc(C(=O)NO)c(O)c1CO | 50000 | 11000 |  | 
2 | COc1ccc(CC(=O)Nc2cnc(C(=O)NO)c(O)c2CO)cc1 | 25000 | 1500 |  | 
3 | O=C(NO)c1ncc(/C=C/c2ccc(F)cc2)c(CO)c1O | 50000 | > 10000 | > 100000 | 
4 | O=C(NO)c1ncc(CNc2ccc(F)cc2)c(CO)c1O | 50000 | 20 | 25 | 
5 | O=C(NO)c1ncc(COCc2ccc(F)cc2)c(CO)c1O | 11000 | 15 | 80 | 
6 | Cc1ccc(CC(=O)Nc2cnc(C(=O)NO)c(O)c2CO)cc1 | 32000 | 4500 |  | 
7 | O=C(NO)c1ncc(CNCc2ccc(F)cc2)c(CO)c1O | 20000 | 695 | 550 | 
8 | O=C(Cc1ccccc1)Nc1cnc(C(=O)NO)c(O)c1CO | 54000 | 100 |  | 
9 | O=C(Cc1cc(F)cc(F)c1)Nc1cnc(C(=O)NO)c(O)c1CO | 31000 | 400 |  | 
10 | O=C(NO)c1ncc(COc2ccc(F)cc2)c(CO)c1O | 27000 | 7 | 41 | 
11 | O=C(Nc1ccc(F)cc1)c1cnc(C(=O)NO)c(O)c1CO | 50000 | 40 | 328 | 
12 | O=C(NO)c1ncc(CCc2ccc(F)cc2)c(CO)c1O | 21000 | 76 | 327 | 
13 | O=C(NO)c1ncc(CS(=O)(=O)Cc2ccc(F)cc2)c(CO)c1O | 16000 | 4350 | 2300 | 
14 | O=C(Cc1ccc(F)c(F)c1)Nc1cnc(C(=O)NO)c(O)c1CO | 51000 | 100 |  | 
15 | O=C(NCCc1ccc(F)cc1)c1cnc(C(=O)NO)c(O)c1CO | 23000 | 2000 | 2300 | 
16 | O=C(Cc1ccc(Cl)c(Cl)c1)Nc1cnc(C(=O)NO)c(O)c1CO | 50000 | 40 |  | 
17 | O=C(NO)c1ncc(CSc2ccc(F)cc2)c(CO)c1O |  |  | 250 | 
18 | O=C(Cc1ccc2c(c1)OCO2)Nc1cnc(C(=O)NO)c(O)c1CO | 50000 | 1860 |  | 
19 | O=C(NO)c1ncc(CS(=O)(=O)c2ccc(F)cc2)c(CO)c1O | 50000 | 9300 | 10000 | 
20 | O=C(NO)c1ncc(CCCc2ccc(F)cc2)c(CO)c1O | 2000 | 500 | 550 | 
21 | O=C(Cc1ccc(F)c(Cl)c1)Nc1cnc(C(=O)NO)c(O)c1CO | 22000 | 25 | 29 | concentration at 18 h [4]: > 25 nM; EC50 [5]: > 300 nM; Ratio [6]: 10; Activity [7]: Non-toxic; Ratio [8]: 7; half-life [9]: 43.8 min; bioavailability [10]: 25%; logP [11]: 0.6; fraction unbound [12]: 0.11; EC50 [13]: > 50000 nM; EC50 [14]: > 50000 nM; selectivity ratio [15]: > 1000; EC50 [16]: 128 nM
22 | O=C(Nc1cnc(C(=O)NO)c(O)c1CO)c1ccc(F)cc1 | 50000 | 6300 | 300 | 

Reference: ChEMBL document CHEMBL3763044, “Pyridoxine hydroxamic acids as novel HIV-integrase inhibitors” (Bioorg Med Chem Lett, 2016)
